Experimental data taken from BindingDB's records for doi:10.1016/j.ejmech.2011.10.030 (Helwan University, 2011).

Each compound was assayed against Beta-lactamase (Pseudomonas aeruginosa, UniProt Q79MP6) (assay: Competitive inhibition of Pseudomonas aeruginosa metallo-beta-lactamase IMP-1 expressed in Escherichia coli BL21(DE3) using CENTA as substrate by spectrophotometric analysis).
Chain of Beta-lactamase (Q79MP6 whole entry): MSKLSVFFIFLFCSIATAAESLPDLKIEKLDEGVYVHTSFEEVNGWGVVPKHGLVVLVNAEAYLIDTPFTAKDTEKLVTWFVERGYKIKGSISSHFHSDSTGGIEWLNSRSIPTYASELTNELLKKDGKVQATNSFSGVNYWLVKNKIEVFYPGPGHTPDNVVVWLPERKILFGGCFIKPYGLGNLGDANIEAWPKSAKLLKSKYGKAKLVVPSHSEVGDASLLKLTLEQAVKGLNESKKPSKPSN
How it was run: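 IMP-1 lacking the first 21 signal-peptide residues, recombinantly expressed and purified, at 2 nM final. Buffer was 50 mM HEPES, 0.1 M NaCl, 100 µM ZnCl2, pH 7.0, with BSA at 20 µg/mL final. CENTA was varied from 5 to 70 µM final at three inhibitor concentrations. […] was read at 405 nm on a plate reader, and data were fitted by non-linear regression.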
With Cc1ccc(-n2c(-c3ccccc3)c(-c3ccccc3)c3c(Cl)ncnc32)cc1 the Ki was 19 µM. Cc1ccc(-n2cc(-c3ccccc3)c3c(Cl)ncnc32)cc1 showed a Ki of 33 µM. Work on Cc1ccc(-n2c(-c3ccccc3)c(-c3ccccc3)c3c(N/N=C/c4ccccc4)ncnc32)cc1 yielded a Ki of 18 µM. Compound Cc1ccc(-n2c(-c3ccccc3)c(-c3ccccc3)c3c2ncn2c(=S)[nH]nc32)cc1 has a Ki of 15 µM. In the case of COc1ccc(-n2c3c(c(-c4ccccc4)c2-c2ccccc2)C(=C(C#N)C#N)NC=N3)cc1, the Ki is reported as 29 µM. Compound COc1ccc(-n2c(-c3ccccc3)c(-c3ccccc3)c3c(Cl)ncnc32)cc1 has a Ki of 12 µM.
